Test results taken from ChEMBL document CHEMBL1122366, “Potential antiatherosclerotic agents. 3. Substituted benzoic and non benzoic acid analogues of cetaben” (1983).

What was measured:
Rattus norvegicus [1] = assay: In vivo sterol lowering activity at dose of 0.10 % of the diet; type: functional
Outline: (§1)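 Normal rats were dosed in the diet. Serum sterol and triglyceride levels were measured and expressed as the mean percent of control values. Significance versus control was reported at p < 0.05, 0.01 and 0.001.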

Rattus norvegicus [2] = assay: In vivo sterol lowering activity when dosed as 0.03 % of the diet; type: functional; outline: as §1
Rattus norvegicus [3] = assay: In vivo sterol lowering activity when dosed as 0.01 % of the diet; type: functional; outline: as §1
Rattus norvegicus [4] = assay: In vivo triglyceride lowering activity dosed at 0.10 % of the diet.; type: functional; outline: as §1
[5] = molecular target: T1, Sterol O-acyltransferase 1 (Rattus norvegicus) (UniProt O70536); assay: In vitro inhibition of acyl coenzyme A:cholesterol acyltransferase; set-up: concentration or dose not given beside the values; details: concentration not given here
T1 sequence (whole entry): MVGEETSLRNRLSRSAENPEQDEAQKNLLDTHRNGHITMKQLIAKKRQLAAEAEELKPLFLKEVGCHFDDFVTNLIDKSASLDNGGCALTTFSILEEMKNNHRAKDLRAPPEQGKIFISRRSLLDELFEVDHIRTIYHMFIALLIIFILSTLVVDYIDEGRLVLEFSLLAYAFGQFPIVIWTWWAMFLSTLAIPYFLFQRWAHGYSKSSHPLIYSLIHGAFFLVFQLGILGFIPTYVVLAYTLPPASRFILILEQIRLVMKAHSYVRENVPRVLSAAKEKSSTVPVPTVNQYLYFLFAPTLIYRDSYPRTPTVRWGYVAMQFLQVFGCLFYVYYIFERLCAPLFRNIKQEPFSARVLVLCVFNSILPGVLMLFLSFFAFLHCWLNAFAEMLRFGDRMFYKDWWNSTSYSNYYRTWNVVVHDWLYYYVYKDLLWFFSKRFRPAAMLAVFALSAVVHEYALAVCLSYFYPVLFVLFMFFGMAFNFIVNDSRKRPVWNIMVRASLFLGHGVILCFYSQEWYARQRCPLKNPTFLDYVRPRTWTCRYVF
Outline: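 Enzyme fatty acyl-CoA:cholesterol acyltransferase (ACAT), assayed in vitro at a single drug concentration of 5.2 μg/mL. The value is the mean percent inhibition of enzyme activity.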

Rattus norvegicus [6] = assay: In vivo triglyceride lowering activity when dosed as 0.01 % of the diet; type: functional; outline: as §1
Rattus norvegicus [7] = assay: In vivo triglyceride lowering activity when dosed at 0.03 % of the diet; type: functional; outline: as §1

SMILES	serum sterol level, percent of control (Rattus norvegicus [1]) [%]	serum sterol level, percent of control (Rattus norvegicus [2]) [%]	serum sterol level, % of control (Rattus norvegicus [3]) [%]	serum triglyceride, percent of control (Rattus norvegicus [4]) [%]	inhibition [5] [%]	serum triglyceride level, percent of control (Rattus norvegicus [6]) [%]	serum triglyceride level, percent of control (Rattus norvegicus [7]) [%]
CCCCCCCCCCCCCCCCNc1ccc(C(=O)Oc2ccccc2)cc1	<84	85	89	<76	0	105	76
CCCCCCCCCCCCCCCCNc1ccc(C(=O)C(C(=O)OCC)C(=O)OCC)cc1	<87	96	100	<59	9	<68	<66
CCCCCCCCCCCCCCCCNc1ccc(C(=O)OCC(=O)O)cc1	<83	88	87	<65	45	76	91
CCCCCCCCCCCCCCCCNc1ccc(C(=O)NC(C)(C)C(=O)O)cc1	88	95	89	83	13	84	90
CCCCCCCCCCCCCCCCNc1ccc(C(=O)OCC)c(C(=O)OCC)c1	90	99	98	<72	< 37	86	93
CCCCCCCCCCCCCCCCNc1ccc(C(=O)NC(=O)c2ccccc2)cc1	<75	<80	91	<58	0	76	<66
CCCCCCCCCCCCCCCCNc1ccc(C(=O)NS(=O)(=O)c2ccc(N)cc2)cc1	105	89	93	111	14	78	87
CCCCCCCCCCCCCCCCNc1ccc(C(=O)NCCS(=O)(=O)O)cc1	<80	90	91	<56	< 45	<67	71
CCCCCCCCCCCCCCCCNc1ccc(SCC(=O)O)cc1	93	97	92	100	< 22	72	110
CCCCCCCCCCCCCCCCNc1ccc(C(=O)NCC(O)CO)cc1 (configuration not stated)	<72	88	99	<48	< 61	114	<73
CCCCCCCCCCCCCCCCNc1ccc(O)cc1	92	99	104	104	0	118	124
CCCCCCCCCCCCCCCCNc1ccc(C(=O)O)cc1F	<79	98	108	<49	< 27	91	89
CCCCCCCCCCCCCCCCNc1ccc(C(=O)OCC(C)(C)CO)cc1	101	93	97	101	13	103	92
CCCCCCCCCCCCCCN(CC)c1ccc(C(=O)O)cc1	88	98	93	80	< 38	90	92
CCCCCCCCCCCCCCCCNc1ccc(C(=O)OCC(=O)OC)cc1	<71	<76	84	74	< 24	79	72
CCCCCCCCCCCCCCCCN(C(C)=O)c1ccc(C(OC(C)=O)C(N)=O)cc1 (configuration not stated)	110	111	109	89	< 40	93	86
CCCCCCCCCCCCCCCCNc1ccc(C(=O)O)c(F)c1	<75	<77	93	<40	57	77	79
CCCCCCCCCCCCCCCCNc1ccc(C(=O)CC(=O)O)cc1	104	100	105	100	< 28	80	90
CCCCCCCCCCCCCCCCNc1ccc(C(=O)CS(C)(=O)=O)cc1	100	97	98	110	0	88	112
CCCCCCCCCCCCCCCCNc1ccc(C(=O)SCC(O)CO)cc1 (configuration not stated)	<82	92	93	<64	3	106	83
CCCCCCCCCCCCCCCCNc1ccc(C(SCC)SCC)cc1	88	101	96	77	0	86	106
CCCCCCCCCCCCCCCCNc1ccc(C(=O)CO)cc1	<85	97	103	<71	20	89	75
CCCCCCCCCCCCCCCCNc1ccc(C2SCCCS2)cc1	93	92	102	91	9	105	114
CCCCCCCCCCCCCCCCNc1cc(C(=O)[O-])cc(C(=O)[O-])c1.[Na+].[Na+]	90	99	92	103	0	96	115
CCCCCCCCCCCCCCCCNc1ccc(CCC(=O)OCC)cc1	84	89	89	<45	7	96	88
CCCCCCCCCCCCCCCCNc1ccc(C(=O)Nc2ccc(C(=O)O)cc2)cc1	100	<87	95	103	12	85	121
